Key:
Rattus norvegicus [1] = test: Gastric antisecretory activity in pylorus ligated rat at a concentration of 50 mg/kg perorally, expressed as % decrease in mean titratable acid output of gastric juice in treated vs. control groups.; type: functional; conditions: route oral
Summary of the method: (§1)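 Male Carworth Farms rats (270–360 g), fasted 18 h with water; compound in PEG 200 by gavage 1 h before pylorus ligation under ether. Killed 2 h after ligation; juice centrifuged, volume and pH measured, supernatant titrated with NaOH to pH 7.4, output = volume × titre. Mean of six to seven animals against controls.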

Rattus norvegicus [2] = test: Gastric antisecretory activity in pylorus-ligated rat at a concentration of 50 mg/kg perorally, expressed as increase in mean pH.; type: functional; conditions: route oral; summary of the method: as §1
Rattus norvegicus [3] = test: Gastric antisecretory activity in pylorus-ligated rat at a concentration of 50 mg/kg po, expressed as increase in mean pH; NS means no significant change; type: functional, organism-based; set-up: dose 50 mg/kg; summary of the method: as §1
Rattus norvegicus [4] = test: Gastric antisecretory activity in pylorus ligated rat at a concentration of 50 mg/kg po, expressed as % decrease in mean titratable acid output of gastric juice in treated vs. control groups; NS means no significant change.; type: functional, organism-based; set-up: dose 50 mg/kg; summary of the method: as §1

| SMILES | Delta TAO (Rattus norvegicus [1]) | Delta pH (Rattus norvegicus [2]) | Delta pH (Rattus norvegicus [3]) | Delta TAO (Rattus norvegicus [4]) | ED50 (Rattus norvegicus [4]) |
| --- | --- | --- | --- | --- | --- |
| NS(=O)(=O)NC1c2ccccc2Oc2ccccc21 | 87 | 2 |  |  |  |
| CN1CCC(NC2c3ccccc3Oc3ccccc32)CC1 | 99 | 6.4 |  |  |  |
| c1ccc(NNC2c3ccccc3Oc3ccccc32)nc1 | 73 | 1.4 |  |  |  |
| CN(C)C1CCN(C2c3ccccc3Oc3ccccc32)CC1 | 97 | 5.8 |  |  |  |
| c1cncc(C2CCCN2C2c3ccccc3Oc3ccccc32)c1 (stereo not given) | 65 | 1.8 |  |  |  |
| c1ccc2c(c1)Oc1ccccc1C2NCCN1CCOCC1 | 47 | 2.6 |  |  |  |
| C=CCN(CC=C)C1c2ccccc2Oc2ccccc21 |  | 1.3 |  |  |  |
| CCOC(=O)N1CCN(C2c3ccccc3Oc3ccccc32)CC1 |  | 2.2 |  |  |  |
| c1ccc2c(c1)Oc1ccccc1C2N1CCNCC1 | 98 | 5.3 |  |  |  |
| c1ccc(CCNC2c3ccccc3Oc3ccccc32)nc1 | 99 | 5.9 |  |  |  |
| c1ccc2c(c1)Oc1ccccc1C2NCC1CCCCO1 (stereo not given) | 87 | 3.6 |  |  |  |
| c1cncc(NC2c3ccccc3Oc3ccccc32)c1 |  |  | Not significant | Not significant |  |
| c1ccc(CNC2c3ccccc3Oc3ccccc32)cc1 | 69 | 1.9 |  |  |  |
| C=CCNC1c2ccccc2Oc2ccccc21 |  | 4.4 |  | Not significant |  |
| c1cncc(CNC2c3ccccc3Oc3ccccc32)c1 | 94 | 4.2 |  |  |  |
| O=S(=O)(NC1c2ccccc2Oc2ccccc21)c1ccccc1 |  |  | Not significant | Not significant |  |
| c1ccc2c(c1)Oc1ccccc1C2NC1=NCCS1 | 95 | 3.6 |  |  |  |
| CCN1CCCC(N(C)C2c3ccccc3Oc3ccccc32)C1 (stereo not given) | 98 | 5.1 |  |  |  |
| CCN(CCc1ccccn1)C1c2ccccc2Oc2ccccc21 | 86 | 4.3 |  |  |  |

| SMILES | Delta TAO (Rattus norvegicus [1]) | Delta pH (Rattus norvegicus [2]) | Delta pH (Rattus norvegicus [3]) | Delta TAO (Rattus norvegicus [4]) | ED50 (Rattus norvegicus [4]) |
| --- | --- | --- | --- | --- | --- |
| CS(=O)(=O)NC1c2ccccc2Oc2ccccc21 |  |  | Not significant | Not significant |  |
| c1ccc(CCCNC2c3ccccc3Oc3ccccc32)nc1 | 99 | 5.7 |  |  |  |
| CN1CCCN(C2c3ccccc3Oc3ccccc32)CC1 | 92 | 4.6 |  |  |  |
| NC1c2ccccc2Oc2ccccc21 | 93 | 4.5 |  |  |  |
| Cc1cc(C)n(C2c3ccccc3Oc3ccccc32)n1 |  |  | Not significant | Not significant |  |
| c1ccc2c(c1)Oc1ccccc1C2NCc1ccncc1 | 77 | 3.6 |  |  |  |
| CC1=NCCN1CCNC1c2ccccc2Oc2ccccc21 | 88 | 3 |  |  |  |
| c1ccc(N2CCN(C3c4ccccc4Oc4ccccc43)CC2)nc1 |  |  | Not significant |  | Not significant |
| CN(Cc1cccnc1)C1c2ccccc2Oc2ccccc21 | 92 | 3.6 |  |  |  |
| c1ccc2c(c1)Oc1ccccc1C2Nc1nccs1 |  |  | Not significant |  |  |
| c1ccc(CNC2c3ccccc3Oc3ccccc32)nc1 | 96 | 4.8 |  |  |  |
| CN(C)CC1CCCCN1C1c2ccccc2Oc2ccccc21 (stereo not given) | 95 | 5.2 |  |  |  |
| c1cnc(NC2c3ccccc3Oc3ccccc32)nc1 | 48 |  | Not significant |  |  |
| c1ccc2c(c1)Oc1ccccc1C2NC1CN2CCC1CC2 (stereo not given) | 65 | 2.4 |  |  |  |
| O=S1(=O)CCC(NC2c3ccccc3Oc3ccccc32)C1 (stereo not given) | 57 | 1.5 |  |  |  |
| CC(CCCc1ccccn1)NC1c2ccccc2Oc2ccccc21 (stereo not given) | 100 | 6.1 |  |  |  |
| c1ccc(NNC2c3ccccc3Oc3ccccc32)cc1 |  |  | Not significant |  |  |
| CC(=N)NC1c2ccccc2Oc2ccccc21 | 88 | 1.1 |  |  |  |

Reference: ChEMBL document CHEMBL1122278, “Gastric antisecretory 9H-xanthen-9-amines” (1983)
